{"data": "Assay results collected from several papers", "SIRT2": "NAD-dependent protein deacetylase sirtuin-2 (SIRT2, Homo sapiens, UniProt Q8IXJ6)", "HSD11B2": "11-beta-hydroxysteroid dehydrogenase type 2 (HSD11B2, Homo sapiens, UniProt P80365)", "AMY2": "Pancreatic alpha-amylase (AMY2, Sus scrofa, UniProt P00690)", "CHRM2": "Muscarinic acetylcholine receptor M2 (CHRM2, Homo sapiens, UniProt P08172)", "note": "Protocols differ between the studies behind these lines."}
{"SMILES": "O=C(c1ccc(Cl)cc1)N(Cc1ccccc1)C1CCCCC1", "target": "Amine oxidase [flavin-containing] A (Maoa, Rattus norvegicus, UniProt P21396)", "effect on": "cell-free assay", "concentration": "10 µM", "inhibition [%]": 5.1}
{"SMILES": "CCCCCCCCCCC[C@@H](C[C@@H]1OC(=O)[C@H]1CCCCCC)OC(=O)[C@H](CC(C)C)NC=O", "target": "Pancreatic triacylglycerol lipase (PNLIP, Sus scrofa, UniProt P00591)", "effect on": "enzyme activity", "mode": "inhibitor", "method": "absorbance", "concentration": "50 µg/mL", "inhibition [%]": 92.2}
{"SMILES": "O=C(NC1CCC1)[C@H](Cc1c[nH]c2ccccc12)NC(=O)[C@H](CCCCNC(=S)NCc1cc(O)no1)NS(=O)(=O)c1cccc(F)c1", "target": "SIRT2", "effect on": "enzyme activity", "mode": "inhibitor", "concentration": "30 µM", "inhibition [%]": 13}
{"SMILES": "CCC(C)(C)C(=O)O[C@H]1C[C@@H](C)C=C2C=C[C@H](C)[C@H](CC[C@@H]3C[C@@H](O)CC(=O)O3)[C@H]21", "target": "HSD11B2", "effect on": "enzyme activity", "mode": "inhibitor", "concentration": "20 µM", "notes": "lysate", "inhibition [%]": "< 40"}
{"SMILES": "Cc1ccc(N(O)N=Nc2ccc(S(=O)(=O)Nc3onc(C)c3C)cc2)cc1", "target": "AMY2", "effect on": "enzyme activity", "mode": "inhibitor", "concentration": "180 µg/mL", "inhibition [%]": 42.1}
{"SMILES": "O=C(NC1CCC1)[C@H](Cc1c[nH]c2ccccc12)NC(=O)[C@H](CCCCNC(=S)NCCn1nn[nH]c1=O)NS(=O)(=O)c1cccc(F)c1", "target": "SIRT2", "effect on": "enzyme activity", "mode": "inhibitor", "concentration": "100 µM", "inhibition [%]": 8}
{"SMILES": "Cc1cccc(N(O)N=Nc2ccc(S(=O)(=O)Nc3onc(C)c3C)cc2)c1", "target": "AMY2", "effect on": "enzyme activity", "mode": "inhibitor", "concentration": "240 µg/mL", "inhibition [%]": 52.6}
{"SMILES": "CC(=S)NCCCC[C@H](NC(=O)OCc1ccccc1)C(=O)N[C@@H](Cc1c[nH]c2ccccc12)C(=O)N[C@@H](CC(N)=O)C(N)=O", "target": "SIRT2", "effect on": "enzyme activity", "mode": "inhibitor", "concentration": "1 µM", "inhibition [%]": 26}
{"SMILES": "COc1cc(C=Cc2cc(-c3ccc(N(C)C)cc3)nc(O)n2)ccc1O", "target": "AMY2", "effect on": "enzyme activity", "mode": "inhibitor", "method": "absorbance", "concentration": "1.25 µg/mL", "inhibition [%]": 50.3}
{"SMILES": "CCCN(O)N=Nc1ccc(S(=O)(=O)Nc2cc(C)on2)cc1", "target": "AMY2", "effect on": "enzyme activity", "mode": "inhibitor", "concentration": "240 µg/mL", "inhibition [%]": 57.9}
{"SMILES": "O=C(c1ccc(F)cc1)N(Cc1ccccc1)C1CCCCC1", "target": "CHRM2", "effect on": "cell-free assay", "concentration": "10 µM", "inhibition [%]": 16}
{"SMILES": "CCN(c1cc(C#CCN2CCOCC2)cc(C(=O)NCc2c(C)cc(C)[nH]c2=O)c1C)[C@H]1CC[C@H](N(C)CCOC)CC1", "target": "N-lysine methyltransferase SMYD2 (SMYD2, Homo sapiens, UniProt Q9NRG4)", "effect on": "enzyme activity", "mode": "inhibitor", "concentration": "1 µM", "inhibition [%]": 8}
{"SMILES": "Cc1noc(NS(=O)(=O)c2ccc(N=NN(C)O)cc2)c1C", "target": "AMY2", "effect on": "enzyme activity", "mode": "inhibitor", "concentration": "120 µg/mL", "inhibition [%]": 42.1}
{"SMILES": "CCCCCCCCCCCCNC(=O)CCCCC[C@H](NC(=O)OCc1ccccc1)C(=O)N[C@@H](Cc1c[nH]c2ccccc12)C(=O)NC(C)C", "target": "SIRT2", "effect on": "enzyme activity", "mode": "inhibitor", "concentration": "100 µM", "inhibition [%]": 29}
{"SMILES": "CCN(O)N=Nc1ccc(S(=O)(=O)Nc2nccs2)cc1", "target": "AMY2", "effect on": "enzyme activity", "mode": "inhibitor", "concentration": "300 µg/mL", "inhibition [%]": 63.2}
{"SMILES": "CCCCc1oc2ccccc2c1C(=O)c1cc(I)c(OCCN(CC)CC)c(I)c1", "target": "HSD11B2", "effect on": "enzyme activity", "mode": "inhibitor", "concentration": "20 µM", "notes": "lysate", "inhibition [%]": "< 40"}
{"SMILES": "CCOCCOCCOCCNC(=S)NCCCC[C@H](NS(C)(=O)=O)C(=O)N[C@H](C)C(=O)N[C@@H](CCCNC(=N)N)C(N)=O", "target": "SIRT2", "effect on": "enzyme activity", "mode": "inhibitor", "concentration": "100 µM", "inhibition [%]": 13}
{"SMILES": "Oc1cccc(Nc2nc(-c3ccc(F)cc3F)cs2)c1", "target": "CHRM2", "effect on": "cell-free assay", "concentration": "10 µM", "inhibition [%]": -43.3}
{"SMILES": "COc1cc(C=CC(=O)CC(c2ccc([N+](=O)[O-])cc2)n2ccnc2)ccc1O (stereo not drawn)", "target": "AMY2", "effect on": "enzyme activity", "mode": "inhibitor", "method": "absorbance", "concentration": "5 µg/mL", "inhibition [%]": 75.6}
{"SMILES": "CC(=S)NCCCC[C@H](NC(=O)OCc1ccccc1)C(=O)N[C@@H](Cc1c[nH]c2ccccc12)C(=O)N[C@@H](CCC(=O)O)C(N)=O", "target": "SIRT2", "effect on": "enzyme activity", "mode": "inhibitor", "concentration": "10 µM", "inhibition [%]": 39}
{"SMILES": "COc1cc(C=CC(=O)CC(c2ccc(N(C)C)cc2)n2ccnc2)ccc1O (stereo not drawn)", "target": "AMY2", "effect on": "enzyme activity", "mode": "inhibitor", "method": "absorbance", "concentration": "1.25 µg/mL", "inhibition [%]": 58.2}
{"SMILES": "CN(C)CCCN1c2ccccc2Sc2ccc(Cl)cc21", "target": "HSD11B2", "effect on": "enzyme activity", "mode": "inhibitor", "concentration": "20 µM", "notes": "lysate", "inhibition [%]": "< 40"}
{"SMILES": "Cc1ccc(N(O)N=Nc2ccc(S(=O)(=O)Nc3cc(C)on3)cc2)cc1", "target": "AMY2", "effect on": "enzyme activity", "mode": "inhibitor", "concentration": "300 µg/mL", "inhibition [%]": 78.9}
{"SMILES": "CC/C(=N\\NC(=O)NCc1cccc(O)c1)c1ccc(O)c(C)c1O", "target": "Fibroblast growth factor receptor 3 (FGFR3, Homo sapiens, UniProt P22607, V555M)", "effect on": "enzyme activity", "mode": "inhibitor", "concentration": "0.1 µM", "inhibition [%]": 0.7}
{"SMILES": "C[C@H]1O[C@H](O[C@H]2[C@H](O)[C@@H](O)[C@@H](O[C@H]3[C@H](O)[C@@H](O)C(O)O[C@@H]3CO)O[C@@H]2CO)[C@H](O)[C@@H](O)[C@@H]1N[C@H]1C=C(CO)[C@@H](O)[C@H](O)[C@H]1O (stereo partly drawn)", "target": "AMY2", "effect on": "enzyme activity", "mode": "inhibitor", "concentration": "30 µg/mL", "inhibition [%]": 32.1}
{"SMILES": "CCCCCCCCCCCCNC(=S)NCCCC[C@H](NC(=O)OCc1ccccc1)C(=O)N[C@@H](Cc1c[nH]c2ccccc12)C(=O)N[C@@H](CC(N)=O)C(N)=O", "target": "SIRT2", "effect on": "enzyme activity", "mode": "inhibitor", "concentration": "100 µM", "inhibition [%]": 16}
{"SMILES": "CN(O)N=Nc1ccc(S(=O)(=O)Nc2nccs2)cc1", "target": "AMY2", "effect on": "enzyme activity", "mode": "inhibitor", "concentration": "60 µg/mL", "inhibition [%]": 26.3}
{"SMILES": "COc1cc(C=Cc2cc(-c3ccccc3)nc(O)n2)ccc1O", "target": "AMY2", "effect on": "enzyme activity", "mode": "inhibitor", "method": "absorbance", "concentration": "2.5 µg/mL", "inhibition [%]": 66.3}
{"SMILES": "O=C1CC(CCNC(=S)NCCCC[C@H](NS(=O)(=O)c2cccc(F)c2)C(=O)N[C@@H](Cc2c[nH]c3ccccc23)C(=O)NC2CCC2)=NO1", "target": "SIRT2", "effect on": "enzyme activity", "mode": "inhibitor", "concentration": "10 µM", "inhibition [%]": 9}
{"SMILES": "O=C(O)CN1CCN(CC(=O)O)CCN(CC(=O)O)CC1", "target": "Hydroxyacylglutathione hydrolase, mitochondrial (Homo sapiens, UniProt Q16775)", "effect on": "cell-free assay", "concentration": "100 µM", "inhibition [%]": 0.85}
